# Results as given in ChEMBL document CHEMBL5058577, “EUbOPEN Chemogenomics Library 2 (Multiplex)” (2022).
# Test system: U2OS
# Assay: Multiplex assay against U2OS
# Format: toxicity, cell-based
# Settings: human
# How it was run: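 Cells were classed with CellPathfinder machine-learning gating, first as Hoechst high-intensity objects or normal cells, then (normal cells) as healthy, pyknosed or fragmented nuclei, and finally (pyknosed cells) as mitotic or apoptotic. Staining of live cells at seeding used Hoechst33342, BioTracker Green Microtubule Cytoskeleton Dye, MitoTracker Red and Annexin V Alexa Fluor 680, with imaging on a CQ1 microscope at 37°C and 5% CO2 after compound addition. Tubulin, mitochondrial-mass and membrane-permeability phenotypes are per cents of healthy-nucleus cells.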
# [1] = 12 h, 1 µM, compound concentration 1 uM, replicate 1
# [2] = 12 h, 1 µM, compound concentration 1 uM, replicate 2
# [3] = 12 h, 10 µM, compound concentration 10 uM, replicate 1
# [4] = 12 h, 10 µM, compound concentration 10 uM, replicate 2
# [5] = 24 h, 1 µM, compound concentration 1 uM, replicate 1
# [6] = 24 h, 1 µM, compound concentration 1 uM, replicate 2
# [7] = 24 h, 10 µM, compound concentration 10 uM, replicate 1
# [8] = 24 h, 10 µM, compound concentration 10 uM, replicate 2
# [9] = 48 h, 1 µM, compound concentration 1 uM, replicate 1
# [10] = 48 h, 1 µM, compound concentration 1 uM, replicate 2
# [11] = 48 h, 10 µM, compound concentration 10 uM, replicate 1
# [12] = 48 h, 10 µM, compound concentration 10 uM, replicate 2
structure (smiles),measurement,setting,value
CNC[C@H](O)c1ccc(O)c(O)c1 [EPINEPHRINE],Population Apoptotic (%),[1],88%
same,Population Fragmented Nuclei (%),[1],35%
same,Population Healthy Nuclei (%),[1],56%
same,Population Hoechst High Intensity Objects (%),[1],2%
same,Population Membrane Permeable-Phenotype (%),[1],5%
same,Population Mitochondria Different-Phenotype (%),[1],1%
same,Population Mitotic Cells (%),[1],11%
same,Population Normal (%),[1],97%
same,Population Pyknosed Nuclei (%),[1],7%
same,Population Tubulin-Different-Phenotype (%),[1],2%
same,Total Cell Count,[1],229
same,Population Apoptotic (%),[2],80%
same,Population Fragmented Nuclei (%),[2],17%
same,Population Healthy Nuclei (%),[2],77%
same,Population Hoechst High Intensity Objects (%),[2],0%
same,Population Membrane Permeable-Phenotype (%),[2],7%
same,Population Mitochondria Different-Phenotype (%),[2],2%
same,Population Mitotic Cells (%),[2],20%
same,Population Normal (%),[2],100%
same,Population Pyknosed Nuclei (%),[2],5%
same,Population Tubulin-Different-Phenotype (%),[2],4%
same,Total Cell Count,[2],92
same,Population Apoptotic (%),[3],92%
same,Population Fragmented Nuclei (%),[3],41%
same,Population Healthy Nuclei (%),[3],45%
same,Population Hoechst High Intensity Objects (%),[3],6%
same,Population Membrane Permeable-Phenotype (%),[3],7%
same,Population Mitochondria Different-Phenotype (%),[3],1%
same,Population Mitotic Cells (%),[3],8%
same,Population Normal (%),[3],93%
same,Population Pyknosed Nuclei (%),[3],13%
same,Population Tubulin-Different-Phenotype (%),[3],4%
same,Total Cell Count,[3],199
same,Population Apoptotic (%),[4],86%
same,Population Fragmented Nuclei (%),[4],33%
same,Population Healthy Nuclei (%),[4],50%
same,Population Hoechst High Intensity Objects (%),[4],9%
same,Population Membrane Permeable-Phenotype (%),[4],6%
same,Population Mitochondria Different-Phenotype (%),[4],2%
same,Population Mitotic Cells (%),[4],13%
same,Population Normal (%),[4],90%
same,Population Pyknosed Nuclei (%),[4],15%
same,Population Tubulin-Different-Phenotype (%),[4],6%
same,Total Cell Count,[4],105
same,Population Apoptotic (%),[5],84%
same,Population Fragmented Nuclei (%),[5],28%
same,Population Healthy Nuclei (%),[5],64%
same,Population Hoechst High Intensity Objects (%),[5],2%
same,Population Membrane Permeable-Phenotype (%),[5],6%
same,Population Mitochondria Different-Phenotype (%),[5],1%
same,Population Mitotic Cells (%),[5],15%
same,Population Normal (%),[5],97%
same,Population Pyknosed Nuclei (%),[5],7%
same,Population Tubulin-Different-Phenotype (%),[5],2%
same,Total Cell Count,[5],278
same,Population Apoptotic (%),[6],75%
same,Population Fragmented Nuclei (%),[6],19%
same,Population Healthy Nuclei (%),[6],68%
same,Population Membrane Permeable-Phenotype (%),[6],7%
same,Population Mitochondria Different-Phenotype (%),[6],5%
same,Population Mitotic Cells (%),[6],25%
same,Population Pyknosed Nuclei (%),[6],11%
same,Population Tubulin-Different-Phenotype (%),[6],1%
same,Total Cell Count,[6],105
same,Population Apoptotic (%),[7],94%
same,Population Fragmented Nuclei (%),[7],39%
same,Population Healthy Nuclei (%),[7],50%
same,Population Hoechst High Intensity Objects (%),[7],9%
same,Population Membrane Permeable-Phenotype (%),[7],11%
same,Population Mitochondria Different-Phenotype (%),[7],5%
same,Population Mitotic Cells (%),[7],5%
same,Population Normal (%),[7],90%
same,Population Pyknosed Nuclei (%),[7],10%
same,Population Tubulin-Different-Phenotype (%),[7],6%
same,Total Cell Count,[7],195
same,Population Apoptotic (%),[8],100%
same,Population Fragmented Nuclei (%),[8],31%
same,Population Healthy Nuclei (%),[8],45%
same,Population Hoechst High Intensity Objects (%),[8],11%
same,Population Membrane Permeable-Phenotype (%),[8],2%
same,Population Mitochondria Different-Phenotype (%),[8],0%
same,Population Mitotic Cells (%),[8],0%
same,Population Normal (%),[8],88%
same,Population Pyknosed Nuclei (%),[8],22%
same,Population Tubulin-Different-Phenotype (%),[8],2%
same,Total Cell Count,[8],96
same,Population Apoptotic (%),[9],87%
same,Population Fragmented Nuclei (%),[9],24%
same,Population Healthy Nuclei (%),[9],66%
same,Population Hoechst High Intensity Objects (%),[9],0%
same,Population Membrane Permeable-Phenotype (%),[9],9%
same,Population Mitochondria Different-Phenotype (%),[9],5%
same,Population Mitotic Cells (%),[9],12%
same,Population Normal (%),[9],99%
same,Population Pyknosed Nuclei (%),[9],9%
same,Population Tubulin-Different-Phenotype (%),[9],4%
same,Total Cell Count,[9],333
same,Population Apoptotic (%),[10],92%
same,Population Fragmented Nuclei (%),[10],18%
same,Population Healthy Nuclei (%),[10],72%
same,Population Membrane Permeable-Phenotype (%),[10],4%
same,Population Mitochondria Different-Phenotype (%),[10],3%
same,Population Mitotic Cells (%),[10],7%
same,Population Tubulin-Different-Phenotype (%),[10],2%
same,Total Cell Count,[10],150
same,Population Apoptotic (%),[11],92%
same,Population Fragmented Nuclei (%),[11],41%
same,Population Healthy Nuclei (%),[11],44%
same,Population Hoechst High Intensity Objects (%),[11],10%
same,Population Membrane Permeable-Phenotype (%),[11],15%
same,Population Mitochondria Different-Phenotype (%),[11],8%
same,Population Mitotic Cells (%),[11],7%
same,Population Normal (%),[11],89%
same,Population Pyknosed Nuclei (%),[11],14%
same,Population Tubulin-Different-Phenotype (%),[11],10%
same,Total Cell Count,[11],215
same,Population Apoptotic (%),[12],94%
same,Population Fragmented Nuclei (%),[12],36%
same,Population Healthy Nuclei (%),[12],40%
same,Population Hoechst High Intensity Objects (%),[12],17%
same,Population Membrane Permeable-Phenotype (%),[12],24%
same,Population Mitochondria Different-Phenotype (%),[12],13%
same,Population Mitotic Cells (%),[12],5%
same,Population Normal (%),[12],82%
same,Population Pyknosed Nuclei (%),[12],23%
same,Population Tubulin-Different-Phenotype (%),[12],13%
same,Total Cell Count,[12],87
